Test results reported in ChEMBL document CHEMBL2086280, “Structure and bioactivity of steroidal saponins isolated from the roots of Chamaelirium luteum (false unicorn)” (J Nat Prod, 2012).
Converted amounts (≈) assume the structure as drawn.

How the values were obtained:
[1] = test system: MCF7; assay: Cytotoxicity against human MCF7 cells after 6 days by SRB assay; assay type: functional, cell-based; conditions: MCF7, 144 h
How it was run: (§1)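 Seeded at 3000−5000 cells/well and exposed for 6 days to compounds diluted from 10 mg/mL DMSO stocks. The top final concentration was 50 μg/mL, carrying 0.5% DMSO final. Cells were ethanol-fixed and stained with sulforhodamine, with absorbance read at 540 nm against untreated controls. IC50 was interpolated from plots of percent control absorbance versus dose.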

[2] = test system: HeLa; assay: Cytotoxicity against human HeLa cells after 6 days by SRB assay; assay type: functional, cell-based; conditions: 144 h; how it was run: as §1
[3] = test system: NFF; assay: Cytotoxicity against human NFF cells after 6 days by SRB assay; assay type: cell-based; conditions: 144 h; how it was run: as §1
[4] = test system: MM96L; assay: Cytotoxicity against human MM96L cells after 6 days by SRB assay; assay type: functional, cell-based; conditions: 144 h; how it was run: as §1
[5] = test system: K562; assay: Cytotoxicity against human K562 cells after 6 days by MTS assay; conditions: K562, 144 h
[6] = test system: HT-29; assay: Cytotoxicity against human HT-29 cells after 6 days by SRB assay; assay type: functional, cell-based; conditions: HT-29, 144 h; how it was run: as §1

Row | SMILES | IC50 [1] [µg/mL] | IC50 [2] [µg/mL] | IC50 [3] [µg/mL] | IC50 [4] [µg/mL] | IC50 [5] [µg/mL] | IC50 [6] [µg/mL]
1 | CC(C)[C@H](O)[C@H](O)C[C@@H](C)[C@H]1[C@@H](O)C[C@H]2[C@@H]3CC(=O)[C@H]4C[C@@H](O[C@@H]5O[C@H](CO[C@@H]6O[C@H](CO)[C@@H](O)[C@H](O)[C@H]6O)[C@@H](O)[C@H](O)[C@H]5O)CC[C@]4(C)[C@H]3CC[C@]12C | > 50 | > 50 | > 50 | > 50 | > 50 | > 50
2 | CC(C)[C@H](O[C@@H]1O[C@H](C)[C@H](O)[C@H](O)[C@H]1O)[C@H](O)C[C@@H](C)[C@H]1[C@@H](O)C[C@H]2[C@@H]3C[C@@H](O)[C@H]4C[C@@H](O[C@@H]5O[C@H](CO[C@@H]6O[C@H](CO)[C@@H](O)[C@H](O)[C@H]6O)[C@@H](O)[C@H](O)[C@H]5O)CC[C@]4(C)[C@H]3CC[C@]12C [CHAMAELIROSIDE B] | > 50 | > 50 | > 50 | > 50 | > 50 | > 50
3 | CC(C)[C@H](O)[C@H](O)C[C@@H](C)[C@H]1[C@@H](O[C@@H]2O[C@H](CO)[C@@H](O)[C@H](O)[C@H]2O)C[C@H]2[C@@H]3C[C@@H](O)[C@H]4C[C@@H](O[C@@H]5O[C@H](CO[C@@H]6O[C@H](CO)[C@@H](O)[C@H](O)[C@H]6O)[C@@H](O)[C@H](O)[C@H]5O)CC[C@]4(C)[C@H]3CC[C@]12C [CHAMAELIROSIDE E] | > 50 | > 50 | > 50 | > 50 | > 50 | > 50
4 | CC(=O)O[C@H]1CC[C@@]2(C)C(=CC[C@H]3[C@@H]4C[C@H](OC(C)=O)[C@H]([C@H](C)C(=O)CC[C@@H](C)CO)[C@@]4(C)CC[C@@H]32)C1 | 0.8 (≈ 1.55 µM) | 2.8 (≈ 5.42 µM) | 2 (≈ 3.87 µM) | 1 (≈ 1.94 µM) | 1.7 (≈ 3.29 µM) | 0.8 (≈ 1.55 µM)
5 | CC(C)[C@H](O)[C@H](O)C[C@@H](C)[C@H]1[C@@H](O)C[C@H]2[C@@H]3CC(=O)[C@H]4C[C@@H](O)CC[C@]4(C)[C@H]3CC[C@]12C | 15 (≈ 33.3 µM) | 15 (≈ 33.3 µM) | 17 (≈ 37.7 µM) | 4.5 (≈ 9.99 µM) | 5 (≈ 11.1 µM) | 13 (≈ 28.8 µM)
6 | CC(C)[C@H](O)[C@H](O)C[C@@H](C)[C@H]1[C@@H](O)C[C@H]2[C@@H]3C[C@@H](O)[C@H]4C[C@@H](O[C@@H]5O[C@H](CO[C@@H]6O[C@H](CO)[C@@H](O)[C@H](O)[C@H]6O)[C@@H](O)[C@H](O)[C@H]5O)CC[C@]4(C)[C@H]3CC[C@]12C [CHAMAELIROSIDE A] | > 50 | > 50 | > 50 | > 50 | > 50 | > 50
7 | CC(C)[C@H](O[C@@H]1O[C@H](C)[C@H](O)[C@H](O)[C@H]1O)[C@H](O)C[C@@H](C)[C@H]1[C@@H](O)C[C@H]2[C@@H]3CC(=O)[C@H]4C[C@@H](O[C@@H]5O[C@H](CO[C@@H]6O[C@H](CO)[C@@H](O)[C@H](O)[C@H]6O)[C@@H](O)[C@H](O)[C@H]5O)CC[C@]4(C)[C@H]3CC[C@]12C | > 50 | > 50 | > 50 | > 50 | > 50 | > 50
8 | CC(C)[C@H](O)[C@H](O)C[C@@H](C)[C@H]1[C@@H](O[C@@H]2O[C@H](CO)[C@@H](O)[C@H](O)[C@H]2O)C[C@H]2[C@@H]3CC(=O)[C@H]4C[C@@H](O[C@@H]5O[C@H](CO[C@@H]6O[C@H](CO)[C@@H](O)[C@H](O)[C@H]6O)[C@@H](O)[C@H](O)[C@H]5O)CC[C@]4(C)[C@H]3CC[C@]12C | > 50 | > 50 | > 50 | > 50 | > 50 | > 50
9 | C[C@@H](CO)CC[C@H](O)[C@@H](C)[C@H]1[C@@H](O)C[C@H]2[C@@H]3CC=C4C[C@@H](O)CC[C@]4(C)[C@H]3[C@H](O)C[C@]12C [HELOGENIN] | > 50 | > 50 | > 50 | > 50 | > 50 | > 50
10 | C[C@@H](CO)CC[C@@H](O)[C@@H](C)[C@H]1[C@@H](O)C[C@H]2[C@@H]3CC=C4C[C@@H](O)CC[C@]4(C)[C@H]3CC[C@]12C | > 50 | > 50 | > 50 | > 50 | > 50 | > 50
11 | C[C@@H]1CC[C@@]2(OC1)O[C@H]1C[C@H]3[C@@H]4CC=C5C[C@@H](O)CC[C@]5(C)[C@H]4CC[C@]3(C)[C@H]1[C@@H]2C [DISOGENIN] | > 50 | > 50 | > 50 | > 50 | > 50 | > 50
12 | C[C@H](CC[C@H](O)[C@@H](C)[C@H]1[C@@H](O)C[C@H]2[C@@H]3CC=C4C[C@@H](O[C@@H]5O[C@H](CO)[C@@H](O)[C@H](O)[C@H]5O)CC[C@]4(C)[C@H]3[C@H](O)C[C@]12C)CO[C@@H]1O[C@H](CO)[C@@H](O)[C@H](O)[C@H]1O [HELOSIDE A] | > 50 | > 50 | > 50 | > 50 | > 50 | > 50
13 | C[C@@H](CO)CC[C@H](O)[C@@H](C)[C@H]1[C@@H](O)C[C@H]2[C@@H]3CC=C4C[C@@H](O)CC[C@]4(C)[C@H]3CC[C@]12C | > 50 | > 50 | > 50 | > 50 | > 50 | > 50
14 | CC(=O)OC[C@H](C)CC[C@@H](OC(C)=O)[C@@H](C)[C@H]1[C@@H](OC(C)=O)C[C@H]2[C@@H]3CC=C4C[C@@H](OC(C)=O)CC[C@]4(C)[C@H]3CC[C@]12C | 7.5 (≈ 12.4 µM) | 13 (≈ 21.6 µM) | 13 (≈ 21.6 µM) | 4.5 (≈ 7.47 µM) | 8.5 (≈ 14.1 µM) | 6.5 (≈ 10.8 µM)
15 | CC(=O)OC[C@H](C)CC[C@H](OC(C)=O)[C@@H](C)[C@H]1[C@@H](OC(C)=O)C[C@H]2[C@@H]3CC=C4C[C@@H](OC(C)=O)CC[C@]4(C)[C@H]3CC[C@]12C | 11 (≈ 18.2 µM) | 16 (≈ 26.5 µM) | 12 (≈ 19.9 µM) | 3.5 (≈ 5.81 µM) | 4.5 (≈ 7.47 µM) | 4.5 (≈ 7.47 µM)
16 | CC(=O)O[C@@H]1[C@H](O)[C@@H](O)[C@H](O[C@@H](C(C)C)[C@H](O)C[C@@H](C)[C@H]2[C@@H](O)C[C@H]3[C@@H]4C[C@@H](O)[C@H]5C[C@@H](O[C@@H]6O[C@H](CO[C@@H]7O[C@H](CO)[C@@H](O)[C@H](O)[C@H]7O)[C@@H](O)[C@H](O)[C@H]6O)CC[C@]5(C)[C@H]4CC[C@]23C)O[C@@H]1C [CHAMAELIROSIDE C] | > 50 | > 50 | > 50 | > 50 | > 50 | > 50
17 | CC(C)[C@H](O)[C@H](O)C[C@@H](C)[C@H]1[C@@H](O)C[C@H]2[C@@H]3C[C@@H](O)[C@H]4C[C@@H](O)CC[C@]4(C)[C@H]3CC[C@]12C | 13 (≈ 28.7 µM) | 12 (≈ 26.5 µM) | 22 (≈ 48.6 µM) | 8.5 (≈ 18.8 µM) | 7 (≈ 15.5 µM) | 11 (≈ 24.3 µM)
18 | CC(C)[C@@H]1OC(C)(C)O[C@@H]1C[C@@H](C)[C@H]1[C@@H](O)C[C@H]2[C@@H]3C[C@@H](O)[C@H]4C[C@@H](O)CC[C@]4(C)[C@H]3CC[C@]12C | 5 (≈ 10.1 µM) | 4.3 (≈ 8.73 µM) | 10 (≈ 20.3 µM) | 5 (≈ 10.1 µM) | 8.5 (≈ 17.3 µM) | 3.5 (≈ 7.1 µM)
